Test results taken from publication PMC8925131 (Experimental cell research, 2021).

Tests used:
[1] = target: T1, Plekha7 (D175K) PH domain (Homo sapiens, UniProt Q6IQ23, D175K); experiment: Isothermal titration calorimetry; type: binding; conditions: ITC, diC8-PI, D175K mutant versus wild-type PH domain
T1 sequence (Q6IQ23 164-298 D175K): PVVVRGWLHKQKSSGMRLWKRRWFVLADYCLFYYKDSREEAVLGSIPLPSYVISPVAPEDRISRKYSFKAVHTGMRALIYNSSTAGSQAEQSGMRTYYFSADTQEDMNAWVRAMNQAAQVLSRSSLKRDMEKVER
Summary of the method: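 Human Plekha7 PH domain (residues 164–298, D175K mutant alongside wild type) was GST-vector expressed in E. coli BL21. ITC was run at 23 °C: 50 µM PH domain titrated with 0.5–1.0 mM diC8-phosphoinositides (PI(3,4)P2, PI(3,5)P2, PI(4,5)P2, PI(3,4,5)P3) in 30 mM NaCl, 15 mM Tris pH 7.6, 0.2 mM TCEP. Integrated heats were fit to a single-site model for Kd, reported as mean with SD.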

[2] = tested on: mutant KRas CRC cells; experiment: Growth of mutant KRas CRC cells; type: cell-based; conditions: mutant KRas CRC cells (Figure S12C)
[3] = tested on: wild type KRas CRC cells; experiment: Growth of wild type KRas CRC cells; type: cell-based; conditions: wild type KRas CRC cells (Figure S12C)
[4] = tested on: mutant BRaf CRC cells; experiment: Growth of mutant BRaf CRC cells; type: cell-based; conditions: mutant BRaf CRC cells (Figure S12C)
[5] = target: Plekha7-GFP (Pleckstrin homology domain containing, family A member 7, GFP fusion) (human) (UniProt Q6IQ23); experiment: FRET or BRET
Sequence of Plekha7-GFP (Pleckstrin homology domain containing, family A member 7, GFP fusion) (human) (Q6IQ23 whole entry, the tested form may be a part): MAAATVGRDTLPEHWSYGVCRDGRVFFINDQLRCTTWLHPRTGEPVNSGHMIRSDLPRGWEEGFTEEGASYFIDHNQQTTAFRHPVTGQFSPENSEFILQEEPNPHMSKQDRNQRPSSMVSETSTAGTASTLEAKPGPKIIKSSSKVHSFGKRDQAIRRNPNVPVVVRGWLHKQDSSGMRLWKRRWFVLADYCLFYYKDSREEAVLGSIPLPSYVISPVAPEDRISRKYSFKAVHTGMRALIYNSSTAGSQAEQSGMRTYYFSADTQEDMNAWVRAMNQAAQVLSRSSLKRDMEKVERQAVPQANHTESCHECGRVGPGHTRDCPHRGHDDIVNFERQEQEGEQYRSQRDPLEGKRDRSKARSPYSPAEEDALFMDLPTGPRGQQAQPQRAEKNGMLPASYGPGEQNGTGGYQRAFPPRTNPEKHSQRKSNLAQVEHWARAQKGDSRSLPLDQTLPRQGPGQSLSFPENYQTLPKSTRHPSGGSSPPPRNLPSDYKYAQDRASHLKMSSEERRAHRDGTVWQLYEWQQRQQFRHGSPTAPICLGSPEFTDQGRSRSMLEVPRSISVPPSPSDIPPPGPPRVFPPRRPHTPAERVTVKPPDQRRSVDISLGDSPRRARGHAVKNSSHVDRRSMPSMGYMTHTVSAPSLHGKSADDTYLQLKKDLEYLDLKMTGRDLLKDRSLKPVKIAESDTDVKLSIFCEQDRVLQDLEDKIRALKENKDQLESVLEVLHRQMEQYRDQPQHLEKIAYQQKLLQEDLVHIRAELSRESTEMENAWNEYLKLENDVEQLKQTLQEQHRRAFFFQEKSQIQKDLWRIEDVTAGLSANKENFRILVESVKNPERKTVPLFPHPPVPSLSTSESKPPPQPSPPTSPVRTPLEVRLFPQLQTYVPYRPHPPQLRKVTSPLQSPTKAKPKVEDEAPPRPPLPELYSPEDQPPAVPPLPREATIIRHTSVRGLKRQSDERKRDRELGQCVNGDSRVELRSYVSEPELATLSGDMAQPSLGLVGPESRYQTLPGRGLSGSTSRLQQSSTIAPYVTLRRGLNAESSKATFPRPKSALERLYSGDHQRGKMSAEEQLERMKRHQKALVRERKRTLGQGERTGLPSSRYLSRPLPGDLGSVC

Compound | increase in affinity for Plekha7 (D175K) compared with the wild-type protein [1] | inhibition of mutant KRas CRC cell growth [2] | effect on growth of wild type KRas CRC cells [3] | also measured
CCCCCCCC(=O)OC[C@H](COP(=O)(O)O[C@H]1[C@H](O)[C@@H](O)[C@H](OP(=O)(O)O)[C@@H](OP(=O)(O)O)[C@H]1O)OC(=O)CCCCCCC [PI(3,4)P2] | 10 fold | – | – | –
CC1(C)Oc2ccc(-c3csc(Cn4nc(CCO)c5ccccc5c4=O)n3)cc2O1 [PHT-7704, 2-((4-(2,2-dimethylbenzo[d][1,3]dioxol-5-yl)thiazol-2-yl)methyl)-4-(2-hydroxyethyl)phthalazin-1(2H)-one] | – | selective inhibition | without affecting the growth | inhibition of growth of mutant BRaf CRC cells [4]: inhibited the growth
wild-type KRas-RFP (from UniProt P01116 1-189) (natural protein) | – | – | – | average fluorescence lifetime of Plekha7-GFP [5]: 1.9 ns
CCCCCCCC(=O)OC[C@H](COP(=O)(O)O[C@H]1[C@H](O)[C@@H](OP(=O)(O)O)[C@H](OP(=O)(O)O)[C@@H](OP(=O)(O)O)[C@H]1O)OC(=O)CCCCCCC [PI(3,4,5)P3] | 10 fold | – | – | –
CCCCCCCC(=O)OC[C@H](COP(=O)(O)O[C@@H]1[C@H](O)[C@H](O)[C@@H](OP(=O)(O)O)[C@H](OP(=O)(O)O)[C@H]1O)OC(=O)CCCCCCC [PI(4,5)P2] | – | – | – | change of affinity for Plekha7 (D175K) compared with wild-type [1]: did not change
CCCCCCCCCCCCCCCCCCOC[C@H](COP(=O)(O)OC1C(O)[C@@H](O)C(O)C[C@H]1O)OC (stereo partly drawn) [DPIEL] | – | selective inhibition | without affecting the growth | –
